What is called IC50 is the concentration at which inhibition is half-maximal. In general, bioavailability refers to dose-corrected exposure relative to a reference, in per cent. Higher therefore signals much systemic uptake. A word on the MIC90: it is an inhibitory concentration at the 90% level, which refers to growth in some studies and to a panel of isolates in others. Read a low MIC90 as higher susceptibility. The Cmax is the highest concentration seen after dosing. By AUC is commonly meant concentration integrated over time. A higher AUC goes with high exposure. What is called clearance is a measure of how efficiently the substance is removed, as volume per time. A low value points to a low capacity for elimination. The half-life is the time needed for the level to fall by half in the phase considered.

For one data set, the system named is Escherichia coli. Put plainly: Inhibition of protein synthesis in Escherichia coli by cell-free transcription-translation assay. It is filed as functional. In short, it runs like this: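 E. coli cell-free coupled transcription/translation run in microtiter format with a luciferase reporter; luminescence was the read-out for protein synthesis.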
A short description of data set [1]: Bioavailability in Sprague-Dawley rat at 20 mg/kg, po. It is filed as ADME, organism-based. Particulars: Sprague-Dawley, in vivo.
For a further data set, the system named is Streptococcus pneumoniae. Description: Antibacterial activity against levofloxacin-penicillin-resistant Streptococcus pneumoniae SV1 SP3 by microbroth technology. The format is functional. In short, it runs like this:
(§1)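 Drug-resistant panel strains (levofloxacin/oxacillin-resistant S. aureus, levofloxacin/penicillin-resistant S. pneumoniae, vancomycin-resistant E. faecalis and E. faecium). Broth microdilution MIC in µg/mL; value reported as MIC90 across the strains of each resistant group.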

Data set [2] in a line: Cmax in Sprague-Dawley rat at 20 mg/kg, po. The format is ADME, organism-based. Details: dose 20 mg/kg, route oral. The settings on record: in vivo.
Data set [3] has as its target T1, Amine oxidase [flavin-containing] A (Homo sapiens, UniProt P21397).
T1 sequence (P21397 whole entry): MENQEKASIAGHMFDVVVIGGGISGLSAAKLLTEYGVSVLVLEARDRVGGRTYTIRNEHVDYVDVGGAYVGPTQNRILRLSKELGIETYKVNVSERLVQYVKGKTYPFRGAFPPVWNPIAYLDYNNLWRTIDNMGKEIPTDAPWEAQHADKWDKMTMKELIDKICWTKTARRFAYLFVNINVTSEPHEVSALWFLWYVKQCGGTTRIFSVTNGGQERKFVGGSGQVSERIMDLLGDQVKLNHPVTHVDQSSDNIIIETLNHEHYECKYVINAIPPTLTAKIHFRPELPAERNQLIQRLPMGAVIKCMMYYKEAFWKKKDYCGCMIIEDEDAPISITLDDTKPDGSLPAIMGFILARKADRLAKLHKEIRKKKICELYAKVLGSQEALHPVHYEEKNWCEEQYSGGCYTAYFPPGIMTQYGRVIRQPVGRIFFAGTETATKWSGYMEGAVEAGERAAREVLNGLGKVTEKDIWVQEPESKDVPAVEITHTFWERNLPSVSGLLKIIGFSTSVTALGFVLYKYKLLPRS
Put plainly: Inhibition of human recombinant MAOA.

A further data set concerns Enterococcus faecalis. Description: Antibacterial activity against vancomycin-resistant Enterococcus faecalis MGH2 EF1 by microbroth technology. The format is functional. In short, it runs like this:
as §1
In general terms: In broth dilution the organism is exposed to a series of concentrations in liquid medium.

A further data set deals with Haemophilus influenzae. Description: Antibacterial activity against Haemophilus influenzae by micro-broth technology. It is filed as functional. The method, boiled down: (§2)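 MIC determined by broth microdilution, reported in µg/mL.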
Data set [4] is described as follows: Volume of distribution at steady state in Sprague-Dawley rat at 10 mg/kg, iv. The format is ADME, organism-based. Details: dose 10 mg/kg, route intravenous. Particulars: in vivo, read-out: Vdss.
A further data set concerns Moraxella catarrhalis. Put plainly: Antibacterial activity against Moraxella catarrhalis by microbroth technology. The format is functional. In short, it runs like this:
as §2

The nature of data set [5]: AUC in Sprague-Dawley rat at 20 mg/kg, po. The format is ADME, organism-based, Plasma. Details: dose 20 mg/kg, route oral. Particulars: Sprague-Dawley, plasma.
The subject of the next data set is Enterococcus faecium. Put plainly: Antibacterial activity against vancomycin-resistant Enterococcus faecium by micro-broth technology. It is filed as functional. In short, it runs like this:
as §1

Data set [6] is described as follows: Clearance in Sprague-Dawley rat at 10 mg/kg, iv. It is filed as ADME, organism-based. Also on record: dose 10 mg/kg, route intravenous. Particulars: in vivo.
Data set [7] deals with Staphylococcus aureus. Put plainly: Antibacterial activity against levofloxacin-oxacillin-resistant Staphylococcus aureus UC76 SA1 by micro-broth technology. It is filed as functional. In short, it runs like this: as §1
Data set [8] concerns Staphylococcus aureus. Description: Antibacterial activity against Staphylococcus aureus UC76 in po dosed CD1 mouse systemic infection model assessed as mortality after 7 days. The format is functional.
Data set [9] in a line: Half life in Sprague-Dawley rat at 20 mg/kg, po. The settings on record: in vivo. Also on record: dose 20 mg/kg, route oral. It is filed as ADME, organism-based.

≈ marks a conversion by molar mass, not a printed value. Bounds are passed on as bounds.

Consider `NC(=O)[C@H]1CN(c2ccc(C3CCS(=O)(=O)CC3)c(F)c2)C(=O)O1`, for which the results for the IC50 (with Escherichia coli; in data set [3]) were 5.89 µM and 105 µM, respectively. Further, in data set [1], the bioavailability came to 40%. Further, the MIC90 with Streptococcus pneumoniae was determined as 2 µg/mL (≈ 5.61 µM); in the data set with Enterococcus faecalis, 2 µg/mL (≈ 5.61 µM); in the data set with Enterococcus faecium, 4 µg/mL (≈ 11.2 µM); with Staphylococcus aureus [7], 2 µg/mL (≈ 5.61 µM). The same compound registered a Cmax in data set [2] of 1880 ng/mL. The MIC against Haemophilus influenzae and against Moraxella catarrhalis was greater than 8 µg/mL each time. For the same compound, the Vd in [4] stood at 1.11 L/kg. The exposure (AUC) in [5] came out at 8620 ng·h/mL. In [6], this compound registered a clearance of 12.9 mL/min/kg. The PD50 in the data set with Staphylococcus aureus [8] was found to be 2.1 mg/kg. In data set [9], this compound showed a half-life of 1.58 h.
Turning to `NC(=O)[C@H]1CN(c2ccc(N3CCOCC3)c(F)c2)C(=O)O1`, the IC50 in the data set on Escherichia coli amounted to 23 µM; in [3], 146 µM. The MIC against Streptococcus pneumoniae is 4 µg/mL (≈ 12.9 µM); with Enterococcus faecalis, 32 µg/mL (≈ 103 µM); with Haemophilus influenzae it was greater than 8 µg/mL; against Moraxella catarrhalis, greater than 8 µg/mL; against Enterococcus faecium, 32 µg/mL (≈ 103 µM); in the data set on Staphylococcus aureus [7], 4 µg/mL (≈ 12.9 µM). For the same compound, in the data set on Staphylococcus aureus [8], the PD50 turned out to be 8.22 mg/kg.

(Values after ChEMBL document CHEMBL1138317, “Antibacterial oxazolidinones possessing a novel C-5 side chain. (5R)-trans-3-[3-Fluoro-4- (1-oxotetrahydrothiopyran-4-yl)phenyl]-2- oxooxazolidine-5-carboxylic acid amide (PF-00422602), a new lead compound” (J Med Chem, 2007).)
